Experimental data pooled from the literature.
Protocols differ between the studies behind these lines.
Target: NUAK family SNF1-like kinase 2 (NUAK2, Homo sapiens, UniProt Q9H093)
One construct used (Q9H093 1-628): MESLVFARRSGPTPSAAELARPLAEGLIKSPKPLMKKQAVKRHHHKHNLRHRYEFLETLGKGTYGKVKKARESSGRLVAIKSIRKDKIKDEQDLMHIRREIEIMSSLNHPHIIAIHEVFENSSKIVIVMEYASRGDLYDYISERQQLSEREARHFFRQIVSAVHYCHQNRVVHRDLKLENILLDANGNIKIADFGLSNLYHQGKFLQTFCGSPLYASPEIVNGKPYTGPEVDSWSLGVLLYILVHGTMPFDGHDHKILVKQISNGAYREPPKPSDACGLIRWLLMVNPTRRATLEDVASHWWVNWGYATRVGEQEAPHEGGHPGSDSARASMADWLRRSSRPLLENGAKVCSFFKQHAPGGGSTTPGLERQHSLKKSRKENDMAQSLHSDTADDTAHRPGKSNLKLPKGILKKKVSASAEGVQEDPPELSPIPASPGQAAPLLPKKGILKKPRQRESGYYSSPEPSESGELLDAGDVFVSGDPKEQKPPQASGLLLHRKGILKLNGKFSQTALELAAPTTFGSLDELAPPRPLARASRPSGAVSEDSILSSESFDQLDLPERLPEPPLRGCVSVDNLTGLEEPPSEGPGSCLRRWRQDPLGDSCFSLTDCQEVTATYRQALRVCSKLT

COc1ccc2oc(-c3ccc4nc(N)oc4c3)c/c(=N\c3ccccc3NC(=O)CCN)c2c1
remaining binding (binding; 1 µM): 93%

Cc1cc(O)c(-c2ccc([C@@H](C)CN(C)C)cc2)c2c1[nH]c(=O)c1sccc12
inhibition (enzyme activity, inhibitor; 0.1 µM): 3.81%

CO[C@@H]1[C@H](N(C)C(=O)c2ccccc2)C[C@H]2O[C@]1(C)n1c3ccccc3c3c4c(c5c6ccccc6n2c5c31)C(=O)NC4
inhibition (enzyme activity, inhibitor; 1 µM): 99%

CCCCC(=O)Nc1ccc(-c2ccc3ncn(CCC)c(=O)c3c2)cn1
remaining binding (binding, competition with immobilised ligand; 0.5 µM): 97%

N#Cc1ccc(NC(=O)Nc2ccccc2)cc1
remaining binding (cell-free assay, competition with immobilised ligand; 25 µM): 77%

C=CC(=O)N1CCC([C@@H]2CCNc3c(C(N)=O)c(-c4ccc(Oc5ccccc5)cc4)nn32)CC1
inhibition (enzyme activity, inhibitor; 1 µM): 24%

CC(C)S(=O)(=O)c1ccc2nccc(Nc3ccc4sc(C5CCCC5)nc4c3)c2c1
activity vs control (enzyme activity, inhibitor; 1 µM): 121%

C[C@]1(O)CCCN(c2nc(Nc3ccc(S(=O)(=O)N[C@H]4CC[C@H](CN5CCN(c6ccc(C7CCC(=O)NC7=O)cc6F)CC5)CC4)cc3Cl)ncc2C(F)(F)F)C1 (stereo partly drawn)
remaining binding (binding, competition with immobilised ligand; 1 µM): 49%

CN1CCN(C(=O)c2ccc(NC(=O)Nc3ccc(N(C)c4ccnc(Nc5ccc(CS(C)(=O)=O)cc5)n4)cc3)cc2)CC1
remaining binding (binding; 1 µM): 39%

C1=C/COCc2cc(ccc2OCCN2CCCC2)Nc2nccc(n2)-c2cccc(c2)COC/1
remaining signal (cell-free assay; 0.1 µM): 13%

C[C@H]1CC[C@H](n2c3cnccc3c3cnc(Nc4ccc5c(n4)CCN(C(=O)CO)C5)nc32)CC1
remaining signal (cell-free assay; 1 µM): 34%

CNS(=O)(=O)c1ccc(Nc2ncc(C(F)(F)F)c(N3CCC[C@](C)(O)C3)n2)c(C)c1
remaining binding (binding, competition with immobilised ligand; 1 µM): 3.9%
